As a reminder, the Tmax is the time from dosing to the highest level. As usually defined, the half-life is how long it takes for the measured level to halve. In general, IC50 refers to the point on the concentration scale where inhibition reaches its midpoint.

Series [1] can be described thus: Tmax in CD-1 mouse at 1 mg/kg, iv administered as single dose measured up to 24 hrs. The format is ADME, organism-based. The conditions noted are these: in vivo. In a few lines:
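Male CD-1 mice, 6–8 weeks old, single tail-vein dose in 3% NMP/45% PEG300/12% ethanol/40% sterile water. Retro-orbital plasma (K3EDTA) taken at 0.083, 0.25, 0.5, 1, 2, 4, 8 and 24 h, n=3/timepoint, analysed by HPLC/MS/MS. Non-compartmental analysis (Model 201, uniform weighting); Tmax read directly from the data.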

The nature of series [2]: In vivo modulation of gamma secretase transgenic Tg2576 mouse overexpressing human APP harboring K595N/M596L Swedish double mutant assessed as reduction in plasma amyloid beta40 level at 50 mg/kg, po administered via gavage for 14 consecutive days and measured after 4 hrs post last dose on day 14 by meso scale discovery relative to control. Details: scale not given: the % may be the effect or the level left. The series is classed as functional. The conditions noted are these: time 14 day. Put shortly: (§1)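 Female Tg2576 mice, 5–6 months old (n=12/dose), gavaged daily for 14 days with 50 mg/kg or vehicle (5% NMP/95% PEG300). Plasma and brain taken 4 h after the last dose. Aβ38/40/42 quantified by Meso Scale multiplex assay, with % reduction versus vehicle. Mean ± SEM, ANOVA.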

Series [3] can be described thus: Half life in CD-1 mouse at 1 mg/kg, iv administered as single dose measured up to 24 hrs. The format is ADME, organism-based. The note with it: CD-1, mouse, in vivo. Put shortly: (§2)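 Male CD-1 mice, 6–8 weeks old, single dose by tail vein (1 mg/kg, 3% NMP/45% PEG300/12% ethanol/40% water) or oral gavage (5 mg/kg, 5% NMP/95% PEG300). Retro-orbital plasma sampled 0.083 (iv only) to 24 h, n=3/timepoint, and analysed by HPLC/MS/MS. Non-compartmental analysis. Half-life taken from the terminal phase using ≥3 non-zero points after Tmax.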

Series [4] can be described thus: Drug level in brain of transgenic Tg2576 mouse overexpressing human APP harboring K595N/M596L Swedish double mutant at 50 mg/kg, po administered via gavage for 14 consecutive days and measured after 4 hrs post last dose on day 14 by HPLC-MS/MS analysis. The format is ADME, organism-based. The conditions noted are these: time 14 day, read-out: Ct. In a few lines:
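Female Tg2576 mice, 5–6 months old, gavaged with 50 mg/kg daily for 14 days (vehicle 5% NMP/95% PEG300), n=12/dose. Plasma and brain collected 4 h after the last dose and analysed by LC-MS/MS. LLOQ was 1 ng/mL in plasma and 5 ng/g in brain.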

Series [5] is described as follows: AUClast in CD-1 mouse at 1 mg/kg, iv administered as single dose measured up to 24 hrs. The series is classed as ADME, organism-based. Also noted: route intravenous, dose 1 mg/kg, time <=24. The conditions noted are these: in vivo. Put shortly:
as §2

The nature of series [6]: In vivo modulation of gamma secretase transgenic Tg2576 mouse overexpressing human APP harboring K595N/M596L Swedish double mutant assessed as reduction in brain amyloid beta38 level at 50 mg/kg, po administered via gavage for 14 consecutive days and measured after 4 hrs post last dose on day 14 by meso scale discovery relative to control. The series is classed as functional. Also noted: scale not given: the % may be the effect or the level left. The note with it: time 14 day. In a few lines: as §1

Series [7] has as its target Gamma-secretase. Briefly: Modulation of gamma secretase in human SH-SY5Y cells overexpressing wild type APP751 assessed as effect on amyloid beta40 level by meso scale discovery. The series is classed as cell-based.
The nature of series [8]: In vivo modulation of gamma secretase in transgenic J20 mouse overexpressing human APP assessed as reduction in plasma amyloid beta42 level at 100 mg/kg, po administered via gavage for 3 consecutive days and measured after 4 hrs post last dose on day 3 by meso scale discovery relative to control. The conditions noted are these: time 3 day. Also noted: scale not given: the % may be the effect or the level left. The series is classed as functional. Put shortly: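 Female J20 mice, 5–6 months old (n=5/dose), given vehicle (5% NMP/95% PEG300) or test article at 25, 50 or 100 mg/kg by oral gavage daily for 3 days. Sacrificed 4 h after final dose; plasma Aβ38/40/42 quantified by Meso Scale multiplex (SECTOR Imager 6000). Percent reduction versus vehicle; mean ± SEM, ANOVA.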

A short description of series [9]: Oral bioavailability in CD-1 mouse at 5 mg/kg administered as single dose measured up to 24 hrs. The series is classed as ADME, organism-based. The note with it: in vivo. In a few lines: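 CD-1 mouse PK after single iv (1 mg/kg) and oral gavage (5 mg/kg) dosing, with plasma sampled to 24 h (n=3/timepoint) and measured by HPLC/MS/MS. F(%) = (AUC0-inf po × Dose iv)/(AUC0-inf iv × Dose po) × 100.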

Series [10] relates to Mus musculus. Briefly: In vivo modulation of gamma secretase in po dosed transgenic J20 mouse overexpressing human APP assessed as reduction in plasma amyloid beta42 level administered via gavage for 3 consecutive days and measured after 4 hrs post last dose on day 3 by meso scale discovery. The format is functional, organism-based. The note with it: dose mg/kg 25-100, time 3.0 day. Put shortly: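 Female J20 mice, 5–6 months old (n=5/dose), dosed orally at 25, 50 or 100 mg/kg or with vehicle (5% NMP/95% PEG300) for 3 consecutive days. Plasma was taken 4 h after the final dose. Aβ38/40/42 measured by Meso Scale multiplex immunoassay, with % reduction relative to vehicle. Mean ± SEM, ANOVA.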

The nature of series [11]: In vivo modulation of gamma secretase transgenic Tg2576 mouse overexpressing human APP harboring K595N/M596L Swedish double mutant assessed as reduction in brain amyloid beta40 level at 50 mg/kg, po administered via gavage for 14 consecutive days and measured after 4 hrs post last dose on day 14 by meso scale discovery relative to control. The format is functional. Details: scale not given: the % may be the effect or the level left. The conditions noted are these: time 14 day. In a few lines:
as §1

A short description of series [12]: Ratio of drug level in brain to plasma of transgenic J20 mouse overexpressing human APP at 50 mg/kg, po administered via gavage for 3 consecutive days and measured after 4 hrs post last dose on day 3 by HPLC-MS/MS analysis. The conditions noted are these: 72 h, time 3 day. The format is ADME, organism-based. In a few lines:
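Female J20 mice, 5–6 months old (n=5/dose), dosed by oral gavage once daily for 3 days in 5% NMP/95% PEG300 vehicle. Sacrificed 4 h after the day-3 dose. Plasma and brain drug levels measured by LC-MS/MS (LLOQ 1 ng/mL plasma, 5 ng/g brain). Ratio = brain level/plasma level.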

Series [13] is described as follows: In vivo modulation of gamma secretase transgenic Tg2576 mouse overexpressing human APP harboring K595N/M596L Swedish double mutant assessed as reduction in brain amyloid beta42 level at 50 mg/kg, po administered via gavage for 14 consecutive days and measured after 4 hrs post last dose on day 14 by meso scale discovery relative to control. The series is classed as functional. Details: scale not given: the % may be the effect or the level left. The conditions noted are these: time 14 day. Put shortly: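 Female Tg2576 mice, 5–6 months old (n=12/dose), dosed daily by oral gavage for 14 days with vehicle (5% NMP/95% PEG300) or 50 mg/kg test article. Killed 4 h post final dose; brain and plasma Aβ38/40/42 measured by Meso Scale multiplex (SECTOR Imager 6000). Percent reduction versus vehicle; mean ± SEM, ANOVA.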

For series [14], the target named is Cytochrome P450 2D6 (Homo sapiens, UniProt P10635). Briefly: Inhibition of recombinant CYP2D6 (unknown origin) by fluorescence-based assay. The format is ADME. Put shortly: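 Recombinant CYP isoforms (five tested) screened for inhibition in fluorescence-based assays; IC50 in μM.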
The target of series [15] is Cytochrome P450 3A4 (Homo sapiens, UniProt P08684). Put plainly: Inhibition of recombinant CYP3A4 (unknown origin) by fluorescence-based assay. The format is ADME.
The nature of series [16]: Metabolic stability in mouse liver microsomes assessed as parent compound remaining at 1 uM incubated for 30 mins. The format is ADME, Microsome. The note with it: 0.5 h. Put shortly: (§3)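 Test compound at 1 μM incubated 30 min with human, rat or mouse liver microsomes (1 mg/mL); parent remaining expressed as %.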
Background: Microsomes from liver hold many membrane-bound enzymes, among them those of drug oxidation.

The nature of series [17]: Drug metabolism in CD-1 mouse liver. The note with it: read-out: Drug metabolism. The format is ADME, tissue-based. Put shortly: as §3

Chain of Cytochrome P450 2D6 (P10635 whole entry, canonical isoform): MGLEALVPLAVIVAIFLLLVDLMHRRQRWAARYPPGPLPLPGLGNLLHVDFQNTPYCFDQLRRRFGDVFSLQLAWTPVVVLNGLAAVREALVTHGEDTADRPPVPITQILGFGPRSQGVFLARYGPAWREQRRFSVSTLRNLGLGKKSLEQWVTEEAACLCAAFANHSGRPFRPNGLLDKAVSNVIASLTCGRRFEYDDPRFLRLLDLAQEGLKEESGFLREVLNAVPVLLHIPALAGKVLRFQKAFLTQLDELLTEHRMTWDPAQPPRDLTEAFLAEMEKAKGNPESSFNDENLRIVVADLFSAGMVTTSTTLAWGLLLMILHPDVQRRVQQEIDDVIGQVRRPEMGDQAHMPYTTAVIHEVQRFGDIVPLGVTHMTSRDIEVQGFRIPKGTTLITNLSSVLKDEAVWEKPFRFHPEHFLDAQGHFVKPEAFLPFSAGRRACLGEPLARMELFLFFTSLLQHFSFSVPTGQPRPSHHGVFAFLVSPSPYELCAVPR
Chain of Cytochrome P450 3A4 (P08684 whole entry): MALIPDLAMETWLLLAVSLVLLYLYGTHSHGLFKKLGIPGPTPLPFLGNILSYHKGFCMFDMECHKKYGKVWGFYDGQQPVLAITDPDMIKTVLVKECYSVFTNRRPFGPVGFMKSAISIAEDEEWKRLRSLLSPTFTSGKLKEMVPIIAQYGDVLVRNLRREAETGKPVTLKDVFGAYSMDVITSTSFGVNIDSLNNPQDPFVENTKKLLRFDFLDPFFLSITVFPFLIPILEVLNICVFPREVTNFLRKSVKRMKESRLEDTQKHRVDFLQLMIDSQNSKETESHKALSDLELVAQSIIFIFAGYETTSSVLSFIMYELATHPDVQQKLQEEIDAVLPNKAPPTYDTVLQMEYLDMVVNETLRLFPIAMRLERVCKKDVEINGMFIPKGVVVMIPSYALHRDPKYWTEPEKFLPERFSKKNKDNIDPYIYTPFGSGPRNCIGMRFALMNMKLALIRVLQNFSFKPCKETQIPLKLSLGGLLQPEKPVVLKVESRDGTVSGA

Regarding `CCn1nc2c(c1Nc1nc(-c3ccc(-n4cnc(C)c4)c(OC)n3)cs1)CCC2`, the Tmax in [1] came to 4.98 min. The Activity in series [2] was 24%; in [6], 0%; in series [8], 76%; in series [10] it was “Dose-dependent effect”; in series [11], 1%; in series [13] it was 23%. Further, the half-life in [3] was 42 min. Also, the concentration at 336 h in series [4] amounted to 425 ng/g. Further, the AUClast in series [5] was determined as 376 ng·h/mL. Moreover, the IC50 was 0.209 µM in series [7] and > 100 µM in [14]. In series [9], the F worked out at 66%. Also, the BPR in [12] is 0.38.
Take `COc1nc(-c2csc(Nc3c4c(nn3CCF)CCCC4)n2)ccc1-n1cnc(C)c1`: the Tmax in [1] came out at 4.98 min. The IC50 in series [7] was 0.1 µM; in series [15], 1 µM; in [14], > 100 µM. Moreover, in series [8], the Activity was found to be 55%. The Stabilty in [16] was 100%. Moreover, the BPR in [12] amounted to 0.42. Moreover, in series [17], the metabolised came to 60%.

For the origin of these results see ChEMBL document CHEMBL4699542, “Design and synthesis of novel methoxypyridine-derived gamma-secretase modulators” (Bioorg Med Chem, 2020).
